Measured values taken from ChEMBL document CHEMBL4257498, “Antitumor effects of melanin from Lachnum YM226 and its derivative in H22 tumor-bearing mice” (Medchemcomm, 2018).
The source made the active and inactive calls. The calls are words filed in the database; no cut-off is given here.

How the values were obtained:
[1] = test system: Mus musculus; test: Immunostimulatory activity in Kunming mouse implanted with mouse H22 cells assessed as increase in serum TNFalpha level at 200 mg/kg, ig once daily for 12 days measured at 24 hrs post last dose by ELISA; type: functional, organism-based
Procedure, shortened: (§1)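 Serum came from H22 sc tumor-bearing mice dosed intragastrically once daily for 12 days, collected 24 h after the last dose from the orbital plexus (3000g, 10 min, stored at –80 °C). IL-2, IL-6, TNF-α, IFN-γ, VEGF and bFGF were measured by commercial ELISA kits following the manufacturer's protocol.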

[2] = test system: Mus musculus; test: Immunostimulatory activity in Kunming mouse implanted with mouse H22 cells assessed as increase in serum IL-2 level at 200 mg/kg, ig once daily for 12 days measured at 24 hrs post last dose by ELISA; type: functional, organism-based; procedure, shortened: as §1
[3] = test system: Mus musculus; test: Immunosuppressive effect in Kunming mouse implanted with mouse H22 cells assessed as liver index at 50 mg/kg, ig once daily for 12 days measured at 24 hrs post last dose (reference value: 4.17 +/- 0.68%); type: ADME, organism-based; conditions: in vivo, po
[4] = test system: H22; test: Antitumor activity against mouse H22 cells implanted in Kunming mouse assessed as tumor growth inhibition at 200 mg/kg, ig once daily for 12 days measured at 24 hrs post last dose relative to control; type: functional; conditions: H22, po, read-out: TGI
Procedure, shortened: (§2)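 Sc H22 implant (0.2 mL, 1 × 10^6 cells per mL, right axilla). Intragastric dosing started 3 days later, once daily for 12 days in 0.2 mL; saline control; 10 mice per group. Tumors were excised and weighed 24 h after the last dose. Inhibition rate = (1 – mean treated tumor weight/mean model tumor weight) × 100%. Caliper volume taken every 2 days as A × B2/2.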

[5] = test system: Mus musculus; test: Toxicity in Kunming mouse implanted with mouse H22 cells assessed as increase in body weight at 50 mg/kg, ig once daily for 12 days measured every 3 days during compound dosing; type: organism-based; conditions: in vivo, po
Procedure, shortened: (§3)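 H22 sc tumor-bearing mice were dosed intragastrically once daily for 12 days (0.2 mL, n = 10). Mice were weighed every three days and doses adjusted accordingly. Body weight gain = (final – initial body weight)/initial body weight.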

[6] = test system: H22; test: Antitumor activity against mouse H22 cells implanted in Kunming mouse assessed as tumor growth inhibition administered ig once daily for 12 days measured at 24 hrs post last dose; type: functional; procedure, shortened: as §2
[7] = test system: Mus musculus; test: Decrease in serum bFGF level in Kunming mouse implanted with mouse H22 cells at 50 to 200 mg/kg, ig once daily for 12 days measured at 24 hrs post last dose by ELISA; type: functional, organism-based; procedure, shortened: as §1
[8] = test system: Mus musculus; test: Immunostimulatory activity in Kunming mouse implanted with mouse H22 cells assessed as increase in serum IL-6 level at 50 mg/kg, ig once daily for 12 days measured at 24 hrs post last dose by ELISA; type: functional, organism-based; procedure, shortened: as §1
[9] = test system: H22; test: Antitumor activity against mouse H22 cells implanted in Kunming mouse assessed as decrease in hepatoma cell density at 200 mg/kg, ig once daily for 12 days measured at 24 hrs post last dose by hematoxylin and eosin staining based microscopic method; type: functional, organism-based
Procedure, shortened: (§4)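 H22 cells given 0.2 mL of 1 × 10^6 cells per mL subcutaneously in the right axilla. Treatment began on day 3, […]. Dosing was intragastric in saline, once daily for 12 days, n = 10 per group. Mice were killed 24 h after the last dose. Tumors were fixed in buffered neutral 10% formalin, paraffin-embedded, cut at 4 μm, HE-stained and examined by light microscopy at 400×.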

[10] = test system: Mus musculus; test: Decrease in leukocyte infiltration in Kunming mouse implanted with mouse H22 cells at 50 to 200 mg/kg, ig once daily for 12 days measured at 24 hrs post last dose by hematoxylin and eosin staining based microscopic method; type: functional, organism-based; procedure, shortened: as §4
[11] = test system: H22; test: Antitumor activity against mouse H22 cells implanted in Kunming mouse assessed as necrotic and apoptotic region at 50 to 200 mg/kg, ig once daily for 12 days measured at 24 hrs post last dose by hematoxylin and eosin staining based microscopic method; type: functional, organism-based; procedure, shortened: as §4
[12] = test system: Mus musculus; test: Decrease in serum VEGF level in Kunming mouse implanted with mouse H22 cells at 50 to 200 mg/kg, ig once daily for 12 days measured at 24 hrs post last dose by ELISA; type: functional, organism-based; procedure, shortened: as §1
[13] = test system: Mus musculus; test: Immunostimulatory activity in Kunming mouse implanted with mouse H22 cells assessed as increase in serum IL-6 level at 200 mg/kg, ig once daily for 12 days measured at 24 hrs post last dose by ELISA; type: functional, organism-based; procedure, shortened: as §1
[14] = test system: Mus musculus; test: Renal toxicity in Kunming mouse implanted with mouse H22 cells assessed as increase in serum CRE level at 50 to 200 mg/kg, ig once daily for 12 days measured at 24 hrs post last dose; type: organism-based; conditions: in vivo, po
Procedure, shortened: (§5)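 Mice bore sc H22 tumors and received intragastric doses once daily for 12 days (n = 10). Blood was drawn from the orbital venous plexus 24 h after the last dose. It was allowed to clot and centrifuged at 3000g for 10 min, and the serum was stored at –80 °C. AST, ALT, CRE, BUN and UA were measured with commercial kits.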

[15] = test system: Mus musculus; test: Renal toxicity in Kunming mouse implanted with mouse H22 cells assessed as increase in serum UA level at 50 to 200 mg/kg, ig once daily for 12 days measured at 24 hrs post last dose; type: organism-based; conditions: in vivo, po; procedure, shortened: as §5
[16] = test system: Mus musculus; test: Immunosuppressive effect in Kunming mouse implanted with mouse H22 cells assessed as thymus index at 50 mg/kg, ig once daily for 12 days measured at 24 hrs post last dose (reference value: 0.13 +/- 0.06%); type: ADME, organism-based; conditions: in vivo, po
[17] = test system: Mus musculus; test: Renal toxicity in Kunming mouse implanted with mouse H22 cells assessed as increase in serum BUN level at 50 to 200 mg/kg, ig once daily for 12 days measured at 24 hrs post last dose; type: organism-based; conditions: in vivo, po; procedure, shortened: as §5
[18] = test system: H22; test: Antitumor activity against mouse H22 cells implanted in Kunming mouse assessed as tumor growth inhibition at 50 mg/kg, ig once daily for 12 days measured at 24 hrs post last dose relative to control; type: functional; conditions: H22, po, read-out: TGI; procedure, shortened: as §2
[19] = test system: Mus musculus; test: Toxicity in Kunming mouse implanted with mouse H22 cells assessed as increase in body weight at 200 mg/kg, ig once daily for 12 days measured every 3 days during compound dosing; type: organism-based; conditions: in vivo, po; procedure, shortened: as §3
[20] = test system: Mus musculus; test: Immunosuppressive effect in Kunming mouse implanted with mouse H22 cells assessed as spleen index at 200 mg/kg, ig once daily for 12 days measured at 24 hrs post last dose (reference value: 0.54 +/- 0.09%); type: ADME, organism-based; conditions: in vivo, po
[21] = test system: Mus musculus; test: Immunostimulatory activity in Kunming mouse implanted with mouse H22 cells assessed as increase in serum IL-2 level at 50 mg/kg, ig once daily for 12 days measured at 24 hrs post last dose by ELISA; type: functional, organism-based; procedure, shortened: as §1
[22] = test system: Mus musculus; test: Immunosuppressive effect in Kunming mouse implanted with mouse H22 cells assessed as thymus index at 200 mg/kg, ig once daily for 12 days measured at 24 hrs post last dose (reference value: 0.13 +/- 0.06%); type: ADME, organism-based; conditions: in vivo, po
[23] = test system: Mus musculus; test: Decrease in tumor hemorrhage in Kunming mouse implanted with mouse H22 cells at 50 to 200 mg/kg, ig once daily for 12 days measured at 24 hrs post last dose by hematoxylin and eosin staining based microscopic method; type: functional, organism-based; procedure, shortened: as §4
[24] = test system: Mus musculus; test: Immunosuppressive effect in Kunming mouse implanted with mouse H22 cells assessed as liver index at 200 mg/kg, ig once daily for 12 days measured at 24 hrs post last dose (reference value: 4.17 +/- 0.68%); type: ADME, organism-based; conditions: in vivo, po
[25] = test system: Mus musculus; test: Immunostimulatory activity in Kunming mouse implanted with mouse H22 cells assessed as increase in serum IFNgamma level at 200 mg/kg, ig once daily for 12 days measured at 24 hrs post last dose by ELISA; type: functional, organism-based; procedure, shortened: as §1
[26] = test system: Mus musculus; test: Hepatotoxicity in Kunming mouse implanted with mouse H22 cells assessed as increase in serum ALT level at 50 to 200 mg/kg, ig once daily for 12 days measured at 24 hrs post last dose; type: toxicity, organism-based; conditions: in vivo, po; procedure, shortened: as §5
[27] = test system: Mus musculus; test: Immunosuppressive effect in Kunming mouse implanted with mouse H22 cells assessed as spleen index at 50 mg/kg, ig once daily for 12 days measured at 24 hrs post last dose (reference value: 0.54 +/- 0.09%); type: ADME, organism-based; conditions: in vivo, po
[28] = test system: H22; test: Antitumor activity against mouse H22 cells implanted in Kunming mouse assessed as decrease in nuclear to cytoplasmic ratio at 50 to 200 mg/kg, ig once daily for 12 days measured at 24 hrs post last dose by hematoxylin and eosin staining based microscopic method; type: functional, organism-based; procedure, shortened: as §4
[29] = test system: Mus musculus; test: Hepatotoxicity in Kunming mouse implanted with mouse H22 cells assessed as increase in serum AST level at 50 to 200 mg/kg, ig once daily for 12 days measured at 24 hrs post last dose; type: toxicity, organism-based; conditions: in vivo, po; procedure, shortened: as §5

Activity_index [3]: 3.72% | Activity_index [16]: 0.15% | Activity_index [20]: 0.48% | Activity_index [22]: 0.16% | Activity_index [24]: 3.79% | Activity_index [27]: 0.48%
Structure (SMILES): COc1c(O)cc2cc(C(=O)O)n(C)c2c1C1=c2cc(C(=O)O)[nH]c2=C(Cc2cc(C(=O)O)[nH]c2C(=O)O)C(=O)C1=O
Activity [1]: Active | Activity [2]: Active | inhibition in vivo at 200 mg/kg [4]: 35% | Activity [5]: 8.2 g | TGI [6]: Dose-dependent effect | Activity [7]: Active | Activity [8]: Active | Activity [9]: Active | Activity [10]: Active | Activity [11]: Active | Activity [12]: Active | Activity [13]: Active | Activity [14]: Non-Toxic | Activity [15]: Non-Toxic | Activity [17]: Non-Toxic | inhibition in vivo at 50 mg/kg [18]: 32.3% | Activity [19]: 7.56 g | Activity [21]: Active | Activity [23]: Active | Activity [25]: Active | Activity [26]: Non-Toxic | Activity [28]: Active | Activity [29]: Non-Toxic
